Assay results: ChEMBL document CHEMBL3352407, “Griseorhodins D-F, neuroactive intermediates and end products of post-PKS tailoring modification in Griseorhodin biosynthesis” (J Nat Prod, 2014)
Calls of active or inactive are those of the source.

What was measured:
DRG neuron = test: Increase in Ca2+ uptake in mouse DRG neurons at 20 ug/ml by Fura-2 dye-based fluorescence microscopy; format: functional
Summary of the method: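 Mouse DRG cells plated in medium with additives and loaded with the Ca2+ dye Fura-2 AM. Compound applied directly at 20 μg/mL. Read-out is the fraction of cells showing a rise in Ca2+ concentration.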

[1] = target: Muscarinic acetylcholine receptor M1 (Homo sapiens) (UniProt P11229); test: Binding affinity to human M1 receptor expressed in CHO cells at 10 uM after 90 mins by microbeta counting analysis; format: cell-based
Summary of the method: (§1)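 Primary radioligand displacement screen, run by PDSP/NIMH. Receptor panel includes muscarinic M1–M5. Activity threshold 10 μM. Targets with significant binding went on to secondary Ki assays.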

[2] = target: Muscarinic acetylcholine receptor M2 (Homo sapiens) (UniProt P08172); test: Binding affinity to human M2 receptor expressed in CHO cells at 10 uM after 90 mins by microbeta counting analysis; format: cell-based; summary of the method: as §1
[3] = target: Muscarinic acetylcholine receptor M3 (Homo sapiens) (UniProt P20309); test: Binding affinity to human M3 receptor expressed in CHO Flp-In cells at 10 uM after 90 mins by microbeta counting analysis; format: cell-based; summary of the method: as §1
[4] = target: Muscarinic acetylcholine receptor M4 (Homo sapiens) (UniProt P08173); test: Binding affinity to human M4 receptor expressed in CHO cells at 10 uM after 90 mins by microbeta counting analysis; format: cell-based; summary of the method: as §1
[5] = target: Muscarinic acetylcholine receptor M5 (Homo sapiens) (UniProt P08912); test: Binding affinity to human M5 receptor expressed in CHO cells at 10 uM after 90 mins by microbeta counting analysis; format: cell-based; summary of the method: as §1
[6] = target: 5-hydroxytryptamine receptor 1A (Homo sapiens) (UniProt P08908); test: Displacement of [3H]Way100635 from human serotonin 5-HT1A receptor expressed in CHO cells at 10 uM after 90 mins by microbeta counting analysis; format: cell-based; summary of the method: as §1
[7] = target: 5-hydroxytryptamine receptor 1B (Homo sapiens) (UniProt P28222); test: Displacement of [3H]5-CT from human serotonin 5-HT1B receptor expressed in HEK cells at 10 uM after 90 mins by microbeta counting analysis; format: cell-based; conditions: HEK293; summary of the method: as §1
[8] = target: 5-hydroxytryptamine receptor 1D (Homo sapiens) (UniProt P28221); test: Displacement of [3H]5-CT from human serotonin 5-HT1D receptor expressed in HEKT cells at 10 uM after 90 mins by microbeta counting analysis; format: cell-based; summary of the method: as §1
[9] = target: 5-hydroxytryptamine receptor 1E (Homo sapiens) (UniProt P28566); test: Displacement of [3H]5-HT from human serotonin 5-HT1E receptor expressed in HEK cells at 10 uM after 90 mins by microbeta counting analysis; format: cell-based; conditions: HEK293; summary of the method: as §1
[10] = target: 5-hydroxytryptamine receptor 2A (Homo sapiens) (UniProt P28223); test: Displacement of [3H]ketanserin from human serotonin 5-HT2A receptor expressed in HEKT cells at 10 uM after 90 mins by microbeta counting analysis; format: cell-based; summary of the method: as §1
[11] = target: 5-hydroxytryptamine receptor 2B (Homo sapiens) (UniProt P41595); test: Displacement of [3H]LSD from human serotonin 5-HT2B receptor expressed in HEK cells at 10 uM after 90 mins by microbeta counting analysis; format: cell-based; conditions: HEK293; summary of the method: as §1
[12] = target: 5-hydroxytryptamine receptor 2C (Homo sapiens) (UniProt P28335); test: Displacement of [3H]Mesulergine from human serotonin 5-HT2C receptor expressed in Flp-IN HEK cells at 10 uM after 90 mins by microbeta counting analysis; format: cell-based; conditions: HEK293; summary of the method: as §1
[13] = target: 5-hydroxytryptamine receptor 3A (Homo sapiens) (UniProt P46098); test: Displacement of [3H]GR65630 from human serotonin 5-HT3 receptor expressed in HEKT cells at 10 uM after 90 mins by microbeta counting analysis; format: cell-based; summary of the method: as §1
[14] = target: 5-hydroxytryptamine receptor 4 (Homo sapiens) (UniProt Q13639); test: Displacement of [3H]GR113808 from human serotonin 5-HT4 receptor at 10 uM after 90 mins by microbeta counting analysis; summary of the method: as §1
[15] = target: 5-hydroxytryptamine receptor 5A (Homo sapiens) (UniProt P47898); test: Displacement of [3H]LSD from human serotonin 5-HT5A receptor expressed in Flp-In CHO cells at 10 uM after 90 mins by microbeta counting analysis; format: cell-based; summary of the method: as §1
[16] = target: 5-hydroxytryptamine receptor 6 (Homo sapiens) (UniProt P50406); test: Displacement of [3H]LSD from human serotonin 5-HT6 receptor expressed in HEK cells at 10 uM after 90 mins by microbeta counting analysis; format: cell-based; conditions: HEK293; summary of the method: as §1
[17] = target: 5-hydroxytryptamine receptor 7 (Homo sapiens) (UniProt P34969); test: Displacement of [3H]LSD from human serotonin 5-HT7 receptor expressed in HEK cells at 10 uM after 90 mins by microbeta counting analysis; format: cell-based; conditions: HEK293; summary of the method: as §1
[18] = target: GABA-A receptor; anion channel (Homo sapiens) (UniProt P14867+P47870+P18507+P28472+P48169+Q99928+Q9UN88+P34903+O00591+O14764+Q8N1C3+P18505+P78334+P47869+P31644+Q16445); test: Displacement of [3H]Muscimol from rat GABAA receptor at 10 uM after 90 mins by microbeta counting analysis; format: protein-complex assay; conditions: target entry is the homologue from another species; summary of the method: as §1
Rattus norvegicus [19] = species: Rattus norvegicus; test: Binding affinity to rat GABAB receptor at 10 uM after 90 mins by microbeta counting analysis; summary of the method: as §1
[20] = target: Histamine H1 receptor (Homo sapiens) (UniProt P35367); test: Displacement of [3H]pyrilamine from human H1 histamine receptor expressed in HEK cells at 10 uM after 90 mins by microbeta counting analysis; format: cell-based; conditions: HEK293; summary of the method: as §1
[21] = target: Histamine H2 receptor (Homo sapiens) (UniProt P25021); test: Binding affinity to human H2 histamine receptor expressed in HEK cells at 10 uM after 90 mins by microbeta counting analysis; format: cell-based; conditions: HEK293; summary of the method: as §1
[22] = target: Histamine H3 receptor (Homo sapiens) (UniProt Q9Y5N1); test: Displacement of [3H]alpha-methylhistamine from human H3 histamine receptor expressed in HEK cells at 10 uM after 90 mins by microbeta counting analysis; format: cell-based; conditions: HEK293; summary of the method: as §1
[23] = target: Histamine H4 receptor (Homo sapiens) (UniProt Q9H3N8); test: Displacement of [3H]histamine from human H4 histamine receptor expressed in HEK cells at 10 uM after 90 mins by microbeta counting analysis; format: cell-based; conditions: HEK293; summary of the method: as §1
[24] = target: D(1A) dopamine receptor (Homo sapiens) (UniProt P21728); test: Displacement of [3H]SCH23390 from human dopamine D1 receptor expressed in HEKT cells at 10 uM after 90 mins by microbeta counting analysis; format: cell-based; summary of the method: as §1
[25] = target: D(2) dopamine receptor (Homo sapiens) (UniProt P14416); test: Displacement of [3H]N-methylspiperone from human dopamine D2 receptor at 10 uM after 90 mins by microbeta counting analysis; summary of the method: as §1
[26] = target: D(3) dopamine receptor (Rattus norvegicus) (UniProt P19020); test: Displacement of [3H]N-methylspiperone from rat dopamine D3 receptor expressed in HEKT cells at 10 uM after 90 mins by microbeta counting analysis; format: cell-based; summary of the method: as §1
[27] = target: D(4) dopamine receptor (Homo sapiens) (UniProt P21917); test: Displacement of [3H]N-methylspiperone from human dopamine D4 receptor at 10 uM after 90 mins by microbeta counting analysis; summary of the method: as §1
[28] = target: D(1B) dopamine receptor (Homo sapiens) (UniProt P21918); test: Displacement of [3H]SCH23390 from human dopamine D5 receptor expressed in HEKT cells at 10 uM after 90 mins by microbeta counting analysis; format: cell-based; summary of the method: as §1
[29] = target: Sodium-dependent noradrenaline transporter (Homo sapiens) (UniProt P23975); test: Displacement of [3H]nisoxetine from NET (unknown origin) expressed in HEK cells at 10 uM after 90 mins by microbeta counting analysis; format: cell-based; conditions: HEK293; summary of the method: as §1
[30] = target: Sodium-dependent serotonin transporter (Homo sapiens) (UniProt P31645); test: Displacement of [3H]citalopram from SERT (unknown origin) expressed in HEK cells at 10 uM after 90 mins by microbeta counting analysis; format: cell-based; conditions: HEK293; summary of the method: as §1
[31] = target: Sodium-dependent dopamine transporter (Homo sapiens) (UniProt Q01959); test: Displacement of [3H]WIN35428 from human DAT expressed in HEK cells at 10 uM after 90 mins by microbeta counting analysis; format: cell-based; conditions: HEK293
[32] = target: Delta-type opioid receptor (Homo sapiens) (UniProt P41143); test: Displacement of [3H]DADLE from delta opioid receptor (unknown origin) expressed in HEK cells at 10 uM after 90 mins by microbeta counting analysis; format: cell-based; conditions: HEK293; summary of the method: as §1
[33] = target: Kappa-type opioid receptor (Homo sapiens) (UniProt P41145); test: Displacement of [3H]U69593 from kappa opioid receptor (unknown origin) expressed in HEK cells at 10 uM after 90 mins by microbeta counting analysis; format: cell-based; conditions: HEK293; summary of the method: as §1
[34] = target: Mu-type opioid receptor (Homo sapiens) (UniProt P35372); test: Displacement of [3H]DAMGO from mu opioid receptor (unknown origin) expressed in HEK cells at 10 uM after 90 mins by microbeta counting analysis; format: cell-based; conditions: HEK293; summary of the method: as §1
[35] = target: Alpha-1A adrenergic receptor (Homo sapiens) (UniProt P35348); test: Displacement of [3H]prazosin from adrenergic alpha1A receptor (unknown origin) at 10 uM after 90 mins by microbeta counting analysis; summary of the method: as §1
[36] = target: Alpha-1B adrenergic receptor (Homo sapiens) (UniProt P35368); test: Displacement of [3H]prazosin from adrenergic alpha1B receptor (unknown origin) expressed in HEKT cells at 10 uM after 90 mins by microbeta counting analysis; format: cell-based; summary of the method: as §1
[37] = target: Alpha-1D adrenergic receptor (Homo sapiens) (UniProt P25100); test: Displacement of [3H]prazosin from adrenergic alpha1D receptor (unknown origin) at 10 uM after 90 mins by microbeta counting analysis; summary of the method: as §1
[38] = target: Alpha-2A adrenergic receptor (Homo sapiens) (UniProt P08913); test: Displacement of [3H]rauwolscine from adrenergic alpha2A receptor (unknown origin) expressed in MDCK cells at 10 uM after 90 mins by microbeta counting analysis; format: cell-based; summary of the method: as §1
[39] = target: Alpha-2B adrenergic receptor (Homo sapiens) (UniProt P18089); test: Displacement of [3H]rauwolscine from adrenergic alpha2B receptor (unknown origin) expressed in HEKT cells at 10 uM after 90 mins by microbeta counting analysis; format: cell-based; summary of the method: as §1
[40] = target: Alpha-2C adrenergic receptor (Homo sapiens) (UniProt P18825); test: Displacement of [3H]rauwolscine from adrenergic alpha2C receptor (unknown origin) expressed in MDCK cells at 10 uM after 90 mins by microbeta counting analysis; format: cell-based; summary of the method: as §1
[41] = target: Beta-1 adrenergic receptor (Homo sapiens) (UniProt P08588); test: Binding affinity to human adrenergic beta1 receptor expressed in CHO Flp-In cells at 10 uM after 90 mins by microbeta counting analysis; format: cell-based; summary of the method: as §1
[42] = target: Beta-2 adrenergic receptor (Homo sapiens) (UniProt P07550); test: Displacement of [3H]CGP12177 from human adrenergic beta2 receptor expressed in HEK Flp-In cells at 10 uM after 90 mins by microbeta counting analysis; format: cell-based; conditions: HEK293; summary of the method: as §1
[43] = target: Beta-3 adrenergic receptor (Homo sapiens) (UniProt P13945); test: Binding affinity to human adrenergic beta3 receptor expressed in HEK Flp-In cells at 10 uM after 90 mins by microbeta counting analysis; format: cell-based; conditions: HEK293; summary of the method: as §1
[44] = target: Sigma non-opioid intracellular receptor 1 (Rattus norvegicus) (UniProt Q9R0C9); test: Displacement of [3H]pentazocine from rat sigma1 receptor at 10 uM after 90 mins by microbeta counting analysis; summary of the method: as §1
Rattus norvegicus [45] = species: Rattus norvegicus; test: Displacement of [3H]DTG from rat sigma2 receptor at 10 uM after 90 mins by microbeta counting analysis; summary of the method: as §1
[46] = target: Voltage-gated L-type calcium channel (Rattus norvegicus, UniProt P22002+Q02485+P27732); test: Binding affinity to rat calcium channel at 10 uM after 90 mins by microbeta counting analysis; conditions: 1.5 h; summary of the method: as §1

Chain of D(2) dopamine receptor (Homo sapiens) (P14416 whole entry): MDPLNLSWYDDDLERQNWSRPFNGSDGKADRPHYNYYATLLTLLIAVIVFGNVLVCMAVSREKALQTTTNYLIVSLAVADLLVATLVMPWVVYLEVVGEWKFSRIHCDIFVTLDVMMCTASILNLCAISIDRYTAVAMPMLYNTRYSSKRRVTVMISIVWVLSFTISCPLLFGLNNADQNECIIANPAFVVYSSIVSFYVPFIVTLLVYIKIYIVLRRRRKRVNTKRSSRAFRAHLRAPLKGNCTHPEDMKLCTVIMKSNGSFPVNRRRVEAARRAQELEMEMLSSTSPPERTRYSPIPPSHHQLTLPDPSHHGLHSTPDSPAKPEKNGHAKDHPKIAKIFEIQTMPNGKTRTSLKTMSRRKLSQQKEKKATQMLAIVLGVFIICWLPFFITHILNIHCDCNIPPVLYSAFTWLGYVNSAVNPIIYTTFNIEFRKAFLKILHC
Chain of Beta-3 adrenergic receptor (Homo sapiens) (P13945 whole entry, looked up): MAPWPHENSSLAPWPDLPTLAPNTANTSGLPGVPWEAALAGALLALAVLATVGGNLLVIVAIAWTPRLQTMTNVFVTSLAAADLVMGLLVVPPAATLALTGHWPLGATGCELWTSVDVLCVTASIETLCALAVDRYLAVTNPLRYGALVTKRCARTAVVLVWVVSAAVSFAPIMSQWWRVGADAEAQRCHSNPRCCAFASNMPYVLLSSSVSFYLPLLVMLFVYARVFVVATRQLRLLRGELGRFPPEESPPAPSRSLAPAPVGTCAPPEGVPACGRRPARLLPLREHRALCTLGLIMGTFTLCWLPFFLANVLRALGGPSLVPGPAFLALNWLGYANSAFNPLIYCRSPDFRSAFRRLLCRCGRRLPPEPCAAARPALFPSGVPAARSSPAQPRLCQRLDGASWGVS
Chain of 5-hydroxytryptamine receptor 4 (Homo sapiens) (Q13639 whole entry): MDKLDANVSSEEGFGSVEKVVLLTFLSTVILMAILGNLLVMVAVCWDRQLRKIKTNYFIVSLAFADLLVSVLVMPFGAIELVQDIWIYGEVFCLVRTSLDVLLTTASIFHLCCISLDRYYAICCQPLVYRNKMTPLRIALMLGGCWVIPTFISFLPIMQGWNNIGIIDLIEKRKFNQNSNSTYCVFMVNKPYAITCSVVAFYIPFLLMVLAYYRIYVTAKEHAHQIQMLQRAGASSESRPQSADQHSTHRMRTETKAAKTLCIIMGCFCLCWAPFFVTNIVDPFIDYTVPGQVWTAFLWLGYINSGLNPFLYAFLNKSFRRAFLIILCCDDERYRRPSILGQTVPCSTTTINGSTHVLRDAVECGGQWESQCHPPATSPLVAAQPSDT
Chain of 5-hydroxytryptamine receptor 1D (Homo sapiens) (P28221 whole entry): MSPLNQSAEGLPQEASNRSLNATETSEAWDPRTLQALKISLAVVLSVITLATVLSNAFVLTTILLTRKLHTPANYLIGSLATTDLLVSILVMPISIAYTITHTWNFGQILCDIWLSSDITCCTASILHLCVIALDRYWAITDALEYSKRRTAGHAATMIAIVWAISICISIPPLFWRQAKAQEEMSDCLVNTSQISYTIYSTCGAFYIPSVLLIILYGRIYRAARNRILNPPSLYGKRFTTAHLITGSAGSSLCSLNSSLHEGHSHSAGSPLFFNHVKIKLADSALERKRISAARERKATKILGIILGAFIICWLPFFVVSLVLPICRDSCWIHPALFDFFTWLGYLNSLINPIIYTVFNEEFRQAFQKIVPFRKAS
Chain of Sodium-dependent serotonin transporter (Homo sapiens) (P31645 whole entry, looked up): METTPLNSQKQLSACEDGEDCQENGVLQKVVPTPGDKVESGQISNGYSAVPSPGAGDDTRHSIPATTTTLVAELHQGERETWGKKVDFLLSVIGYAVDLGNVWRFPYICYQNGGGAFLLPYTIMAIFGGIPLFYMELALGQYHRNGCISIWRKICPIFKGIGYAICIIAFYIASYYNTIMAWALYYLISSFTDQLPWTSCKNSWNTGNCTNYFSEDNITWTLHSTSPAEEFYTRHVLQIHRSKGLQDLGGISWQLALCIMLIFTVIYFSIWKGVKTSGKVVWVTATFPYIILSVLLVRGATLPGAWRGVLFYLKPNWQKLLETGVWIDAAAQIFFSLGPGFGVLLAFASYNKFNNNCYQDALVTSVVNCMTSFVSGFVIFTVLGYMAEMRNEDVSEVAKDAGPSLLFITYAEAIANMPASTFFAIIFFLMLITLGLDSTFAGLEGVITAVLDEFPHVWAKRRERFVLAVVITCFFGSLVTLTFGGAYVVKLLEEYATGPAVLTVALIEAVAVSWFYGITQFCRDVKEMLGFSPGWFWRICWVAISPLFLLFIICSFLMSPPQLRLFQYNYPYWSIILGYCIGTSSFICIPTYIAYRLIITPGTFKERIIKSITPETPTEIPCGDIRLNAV
Chain of Alpha-2A adrenergic receptor (Homo sapiens) (P08913 whole entry): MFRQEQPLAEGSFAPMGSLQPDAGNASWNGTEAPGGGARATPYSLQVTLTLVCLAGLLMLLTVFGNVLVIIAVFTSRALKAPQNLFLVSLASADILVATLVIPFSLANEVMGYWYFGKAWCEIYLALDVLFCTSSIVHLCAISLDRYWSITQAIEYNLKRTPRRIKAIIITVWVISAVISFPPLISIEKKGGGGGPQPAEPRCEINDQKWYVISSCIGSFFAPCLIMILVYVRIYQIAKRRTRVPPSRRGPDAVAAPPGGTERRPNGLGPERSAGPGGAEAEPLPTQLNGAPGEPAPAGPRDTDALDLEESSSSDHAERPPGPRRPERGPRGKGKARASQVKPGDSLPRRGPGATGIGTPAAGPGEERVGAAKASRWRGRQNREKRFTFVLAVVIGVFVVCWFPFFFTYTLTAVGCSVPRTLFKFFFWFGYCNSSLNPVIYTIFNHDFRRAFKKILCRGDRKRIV
Chain of Alpha-1D adrenergic receptor (Homo sapiens) (P25100 whole entry): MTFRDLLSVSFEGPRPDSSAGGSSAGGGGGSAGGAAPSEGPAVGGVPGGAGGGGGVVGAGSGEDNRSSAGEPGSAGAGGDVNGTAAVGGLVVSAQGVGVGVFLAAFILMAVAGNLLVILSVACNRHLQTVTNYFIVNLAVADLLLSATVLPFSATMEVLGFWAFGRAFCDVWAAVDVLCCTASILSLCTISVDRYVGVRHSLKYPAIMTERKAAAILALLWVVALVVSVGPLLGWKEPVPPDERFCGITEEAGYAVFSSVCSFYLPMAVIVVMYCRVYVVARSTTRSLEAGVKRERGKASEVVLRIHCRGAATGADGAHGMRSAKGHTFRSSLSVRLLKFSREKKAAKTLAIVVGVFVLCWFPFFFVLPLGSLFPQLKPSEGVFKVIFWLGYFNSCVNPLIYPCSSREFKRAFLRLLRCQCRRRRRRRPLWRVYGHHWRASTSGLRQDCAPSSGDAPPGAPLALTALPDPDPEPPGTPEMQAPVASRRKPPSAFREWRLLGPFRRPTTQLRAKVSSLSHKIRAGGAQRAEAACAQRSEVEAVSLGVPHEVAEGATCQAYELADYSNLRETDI
Chain of 5-hydroxytryptamine receptor 2C (Homo sapiens) (P28335 whole entry): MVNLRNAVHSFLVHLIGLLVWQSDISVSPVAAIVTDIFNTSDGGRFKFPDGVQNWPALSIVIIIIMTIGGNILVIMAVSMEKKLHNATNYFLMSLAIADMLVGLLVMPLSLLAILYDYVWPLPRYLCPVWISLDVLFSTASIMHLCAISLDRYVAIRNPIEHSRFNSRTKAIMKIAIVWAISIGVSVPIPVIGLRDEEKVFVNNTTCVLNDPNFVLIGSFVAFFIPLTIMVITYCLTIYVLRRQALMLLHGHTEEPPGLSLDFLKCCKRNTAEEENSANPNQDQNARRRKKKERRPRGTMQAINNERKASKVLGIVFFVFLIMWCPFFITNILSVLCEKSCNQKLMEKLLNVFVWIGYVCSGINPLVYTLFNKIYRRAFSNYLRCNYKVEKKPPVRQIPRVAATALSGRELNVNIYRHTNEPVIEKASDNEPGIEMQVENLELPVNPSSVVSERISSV
Chain of Histamine H3 receptor (Homo sapiens) (Q9Y5N1 whole entry): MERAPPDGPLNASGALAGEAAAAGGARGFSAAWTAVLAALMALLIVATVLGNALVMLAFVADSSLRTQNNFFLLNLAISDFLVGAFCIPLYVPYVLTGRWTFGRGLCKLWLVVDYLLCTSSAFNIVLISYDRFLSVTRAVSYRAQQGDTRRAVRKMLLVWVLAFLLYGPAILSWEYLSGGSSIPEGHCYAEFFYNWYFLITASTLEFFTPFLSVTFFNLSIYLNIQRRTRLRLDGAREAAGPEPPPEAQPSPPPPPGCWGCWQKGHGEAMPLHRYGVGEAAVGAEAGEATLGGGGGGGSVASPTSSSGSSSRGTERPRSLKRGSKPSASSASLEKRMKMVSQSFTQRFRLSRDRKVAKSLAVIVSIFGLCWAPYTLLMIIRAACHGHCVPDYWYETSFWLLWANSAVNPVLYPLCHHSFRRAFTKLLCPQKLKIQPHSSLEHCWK
Chain of Histamine H2 receptor (Homo sapiens) (P25021 whole entry): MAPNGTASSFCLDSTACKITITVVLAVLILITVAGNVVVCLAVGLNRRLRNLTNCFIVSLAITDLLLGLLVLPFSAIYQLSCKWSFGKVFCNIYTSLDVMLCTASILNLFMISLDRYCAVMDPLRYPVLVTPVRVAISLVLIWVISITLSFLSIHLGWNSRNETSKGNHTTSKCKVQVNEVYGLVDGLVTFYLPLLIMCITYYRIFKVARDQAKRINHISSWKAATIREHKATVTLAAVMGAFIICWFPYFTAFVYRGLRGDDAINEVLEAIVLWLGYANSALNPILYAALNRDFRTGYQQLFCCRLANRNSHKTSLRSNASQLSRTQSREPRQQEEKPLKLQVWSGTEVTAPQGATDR
Chain of 5-hydroxytryptamine receptor 5A (Homo sapiens) (P47898 whole entry): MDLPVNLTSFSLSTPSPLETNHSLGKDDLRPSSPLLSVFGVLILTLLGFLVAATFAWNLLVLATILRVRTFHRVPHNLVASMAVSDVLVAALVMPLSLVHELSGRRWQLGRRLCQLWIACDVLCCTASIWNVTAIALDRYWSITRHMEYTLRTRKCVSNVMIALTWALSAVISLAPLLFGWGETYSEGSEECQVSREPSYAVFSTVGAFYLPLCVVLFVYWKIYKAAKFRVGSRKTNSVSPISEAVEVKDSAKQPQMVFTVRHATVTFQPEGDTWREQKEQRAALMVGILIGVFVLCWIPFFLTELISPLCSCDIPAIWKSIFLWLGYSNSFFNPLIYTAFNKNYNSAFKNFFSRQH

Activity [1]: inactive
Activity [2]: inactive
Activity [3]: inactive
Activity [4]: inactive
Activity [5]: inactive
Activity [6]: inactive
Activity [7]: inactive
Activity [8]: inactive
Activity [9]: inactive
Activity [10]: inactive
Activity [11]: inactive
Activity [12]: inactive
Activity [13]: inactive
Activity [14]: inactive
Activity [15]: inactive
Activity [16]: inactive
Activity [17]: inactive
Activity [18]: inactive
Activity (Rattus norvegicus [19]): inactive
Activity [20]: inactive
Activity [21]: inactive
Activity [22]: inactive
Activity [23]: inactive
Activity [24]: inactive
Activity [25]: inactive
Activity [26]: inactive
Activity [27]: inactive
Activity [28]: inactive
Activity [29]: inactive
Activity [30]: inactive
Activity [31]: inactive
Activity [32]: inactive
Activity [33]: inactive
Activity [34]: inactive
Activity [35]: inactive
Activity [36]: inactive
Activity [37]: inactive
Activity [38]: inactive
Activity [39]: inactive
Activity [40]: inactive
Activity [41]: inactive
Activity [42]: inactive
Activity [43]: inactive
Activity [44]: inactive
Activity (Rattus norvegicus [45]): inactive
Activity [46]: Not Active
SMILES: COC(=O)CCc1cc2cc(C)oc(=O)c2c(O)c1O
Activity (DRG neuron): Active
